≈ marks a conversion by molar mass, not a printed value.
Tests used:
Staphylococcus aureus [1] = assay: Antimicrobial activity against vancomycin-intermediate-, methicillin-resistant Staphylococcus aureus 770 assessed as time required to induce post antibiotic sub-MIC effect at 0.4 times MIC […] by plate counting method; assay type: functional
Procedure, shortened: (§1)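 PAE was first induced with 10× MIC for 1 h at 35°C (inoculum about 5 × 10^6 CFU/ml, Mueller-Hinton broth) and ended by 1:1,000 dilution. Cultures were then split and given 0.2, 0.3 or 0.4× MIC, with one tube left without drug. Viable counts were taken before exposure, after dilution, then every 2 h until McFarland no. 1 turbidity. Two separate experiments, each with a new inoculum.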

Staphylococcus aureus [2] = assay: Antimicrobial activity against heterogenous vancomycin-intermediate-, methicillin-resistant Staphylococcus aureus 618 assessed as post-antibiotic effect at 10 times MIC pre-exposed to Telavancin for 1 hr by plate counting method; assay type: functional
Procedure, shortened: (§2)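 Viable plate count method in Mueller-Hinton broth. Direct colony suspension inoculum of about 5 × 10^6 CFU/ml was exposed to 10× MIC for 1 h at 35°C in a shaking water bath, then diluted 1:1,000 to remove drug. Counts were taken before exposure, at 0 h, then every 2 h until McFarland no. 1 turbidity. PAE = T − C, the time to a 1 log10 rise versus an unexposed growth control.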

Staphylococcus aureus [3] = assay: Antimicrobial activity against vancomycin-intermediate-, methicillin-resistant Staphylococcus aureus 1287 by microdilution method; assay type: functional
Streptococcus agalactiae [4] = assay: Antimicrobial activity against Streptococcus agalactiae HMC 5 assessed as time required to induce post antibiotic sub-MIC effect at 0.2 times MIC pre-exposed to Telavancin for 2 hrs by plate counting method; assay type: functional; details: in the assay text read “for 1 hr” for “for 2 hrs”
Procedure, shortened: (§3)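 Mueller-Hinton broth cultures of about 5 × 10^6 CFU/ml were pre-exposed to telavancin at 10× MIC for 1 h at 35°C, then diluted 1:1,000. Telavancin was re-added to final 0.2, 0.3 or 0.4× MIC, alongside a drug-free tube. Viable counts were taken before exposure, after dilution, then every 2 h until McFarland no. 1 turbidity. Duration comes from log10 CFU/ml-versus-time plots; two separate experiments with fresh inocula.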

Staphylococcus aureus [5] = assay: Antimicrobial activity against vancomycin-susceptible-, methicillin-resistant Staphylococcus aureus 1307 assessed as time required to induce sub-MIC effect at 0.2 times MIC exposed for 2 hrs by plate counting method; assay type: functional
Procedure, shortened: (§4)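 Sub-MIC effect: cultures not preexposed to drug were diluted and handled as in the PA-SME procedure in Mueller-Hinton broth with final 0.2, 0.3 or 0.4× MIC, plus a drug-free control. Viable plate counts were taken every 2 h until McFarland 1 turbidity. Duration was derived from growth curves. Two experiments were run, each with a new inoculum.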

Staphylococcus aureus [6] = assay: Antimicrobial activity against vancomycin-intermediate-, methicillin-resistant Staphylococcus aureus 1984 assessed as time required to induce sub-MIC effect at 0.2 times MIC […] by plate counting method; assay type: functional
Procedure, shortened: (§5)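 SME, viable plate count method: no prior drug exposure. About 5 × 10^6 CFU/ml in Mueller-Hinton broth at 35°C received 0.2, 0.3 or 0.4× MIC, alongside a drug-free tube. Counts were taken at the start, then every 2 h until McFarland no. 1 turbidity, as log10 CFU/ml against time. Two separate experiments, each with a new inoculum.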

Enterococcus faecalis [7] = assay: Antimicrobial activity against Enterococcus faecalis HMC 571 assessed as time required to induce post antibiotic sub-MIC effect at 0.4 times MIC […] by plate counting method; assay type: functional; procedure, shortened: as §1
Streptococcus pyogenes = assay: Antimicrobial activity against Streptococcus pyogenes HMC 414 assessed as time required to induce sub-MIC effect at 0.4 times MIC exposed for 2 hrs by plate counting method; assay type: functional
Procedure, shortened: (§6)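 Unexposed Mueller-Hinton broth cultures (about 5 × 10^6 CFU/ml, 35°C) were handled as in the PA-SME set but without the 10× MIC pre-exposure. They were diluted 1:1,000, then given telavancin at final 0.2, 0.3 or 0.4× MIC, with a drug-free control. Viable counts were taken every 2 h until McFarland no. 1 turbidity. Effect duration comes from log10 CFU/ml-time plots; two separate experiments with new inocula.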

Staphylococcus aureus [8] = assay: Antimicrobial activity against vancomycin-intermediate-, methicillin-resistant Staphylococcus aureus 770 by microdilution method; assay type: functional
Staphylococcus aureus [9] = assay: Antimicrobial activity against vancomycin-susceptible-, methicillin-resistant Staphylococcus aureus ATCC 33591 assessed as time required to induce post antibiotic sub-MIC effect at 0.2 times MIC pre-exposed to Telavancin […] by plate counting method; assay type: functional
Procedure, shortened: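 After 1 h preexposure to 10× MIC at 35°C and 1:1,000 dilution, cultures were split, and drug was re-added to final 0.2, 0.3 or 0.4× MIC, with a drug-free tube. Viable counts were taken every 2 h until McFarland 1 turbidity. Duration was derived from log10 CFU/ml versus time curves. Two experiments were run, each with a new inoculum.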

Staphylococcus aureus [10] = assay: Antimicrobial activity against heterogenous vancomycin-intermediate-, methicillin-resistant Staphylococcus aureus 873 assessed as post-antibiotic effect at 10 times MIC pre-exposed to Telavancin for 1 hr by plate counting method; assay type: functional; procedure, shortened: as §2
Enterococcus faecalis [11] = assay: Antimicrobial activity against Enterococcus faecalis ATCC 29212 assessed as time required to induce sub-MIC effect at 0.4 times MIC exposed for 2 hrs by plate counting method; assay type: functional; procedure, shortened: as §6
Staphylococcus aureus [12] = assay: Antimicrobial activity against vancomycin-intermediate-, methicillin-resistant Staphylococcus aureus 555 assessed as post-antibiotic effect at 10 times MIC pre-exposed to Telavancin for 1 hr by plate counting method; assay type: functional; procedure, shortened: as §2
Staphylococcus aureus [13] = assay: Antimicrobial activity against heterogenous vancomycin-intermediate-, methicillin-resistant Staphylococcus aureus 618 assessed as time required to induce sub-MIC effect at 0.3 times MIC […] by plate counting method; assay type: functional; procedure, shortened: as §5
Staphylococcus aureus [14] = assay: Antimicrobial activity against vancomycin-resistant-, methicillin-resistant Staphylococcus aureus 510 assessed as time required to induce sub-MIC effect at 0.4 times MIC exposed for 2 hrs by plate counting method; assay type: functional; procedure, shortened: as §4
Staphylococcus aureus [15] = assay: Antimicrobial activity against vancomycin-intermediate-, methicillin-resistant Staphylococcus aureus 1287 assessed as time required to induce post antibiotic sub-MIC effect at 0.2 times MIC pre-exposed to Telavancin for 1 hr by plate counting method
Staphylococcus aureus [16] = assay: Antimicrobial activity against heterogenous vancomycin-intermediate-, methicillin-resistant Staphylococcus aureus 873 assessed as time required to induce post antibiotic sub-MIC effect at 0.4 times MIC […] by plate counting method; assay type: functional; procedure, shortened: as §1
Staphylococcus aureus [17] = assay: Antimicrobial activity against vancomycin-susceptible-, methicillin-resistant Staphylococcus aureus 1307 assessed as post-antibiotic effect at 10 times MIC pre-exposed to Telavancin for 1 hr by plate counting method; assay type: functional
Procedure, shortened: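 Direct colony suspensions (~5 × 10^6 CFU/ml) were exposed to 10× MIC for 1 h at 35°C with shaking in Mueller-Hinton broth, then diluted 1:1,000 to remove drug. Viable plate counts were taken before exposure, at 0 h, then every 2 h until turbidity reached McFarland 1. PAE = T − C, the time for counts to rise 1 log10 versus the unexposed control. Two separate experiments were run.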

Staphylococcus aureus [18] = assay: Antimicrobial activity against vancomycin-resistant-, methicillin-resistant Staphylococcus aureus 510 by microdilution method; assay type: functional
Streptococcus agalactiae [19] = assay: Antimicrobial activity against Streptococcus agalactiae HMC 5 assessed as time required to induce post antibiotic sub-MIC effect at 0.3 times MIC […] by plate counting method; assay type: functional; procedure, shortened: as §3

Q: CCCCCCCCCCNCCN[C@@]1(C)C[C@H](O[C@H]2[C@H](Oc3c4cc5cc3Oc3ccc(cc3Cl)[C@@H](O)[C@@H](NC(=O)[C@@H](CC(C)C)NC)C(=O)N[C@@H](CC(N)=O)C(=O)N[C@H]5C(=O)N[C@H]3C(=O)N[C@H](C(=O)N[C@H](C(=O)O)c5cc(O)c(CNCP(=O)(O)O)c(O)c5-c5cc3ccc5O)[C@H](O)c3ccc(c(Cl)c3)O4)O[C@H](CO)[C@@H](O)[C@@H]2O)O[C@@H](C)[C@H]1O [TELAVANCIN] was tested. Which PAE (Staphylococcus aureus [1]) did it give?
A: Its PAE is 9.6 h.

Q: What about the PAE (Staphylococcus aureus [2]) of the same compound?
A: Its PAE is 1.7 h.

Q: And the MIC (Staphylococcus aureus [3])?
A: The MIC was 0.5 µg/mL (≈ 0.285 µM).

Q: What about the PAE (Streptococcus agalactiae [4]) of the same compound?
A: The PAE was 0.8 h.

Q: What about the PAE (Staphylococcus aureus [5]) of the same compound?
A: Its PAE is 1 h.

Q: And the PAE (Staphylococcus aureus [6])?
A: Its PAE is 1 h.

Q: What about the PAE (Enterococcus faecalis [7]) of the same compound?
A: The PAE was 10.6 h.

Q: And the PAE (Streptococcus pyogenes)?
A: The PAE was 0.4 h.

Q: What about the MIC (Staphylococcus aureus [8]) of the same compound?
A: The MIC was 0.25 µg/mL (≈ 0.142 µM).

Q: And the PAE (Staphylococcus aureus [9])?
A: Its PAE is 7.7 h.

Q: And the PAE (Staphylococcus aureus [10])?
A: Its PAE is 1.2 h.

Q: What about the PAE (Enterococcus faecalis [11]) of the same compound?
A: Its PAE is 3.6 h.

Q: And the PAE (Staphylococcus aureus [12])?
A: Its PAE is 3.4 h.

Q: And the PAE (Staphylococcus aureus [13])?
A: Its PAE is 1.5 h.

Q: And the PAE (Staphylococcus aureus [14])?
A: The PAE was 3.6 h.

Q: And the PAE (Staphylococcus aureus [15])?
A: Its PAE is 5.1 h.

Q: And the PAE (Staphylococcus aureus [16])?
A: The PAE was 6.7 h.

Q: What about the PAE (Staphylococcus aureus [17]) of the same compound?
A: The PAE was 1.1 h.

Q: And the MIC (Staphylococcus aureus [18])?
A: Its MIC is 0.5 µg/mL (≈ 0.285 µM).

Q: What about the PAE (Streptococcus agalactiae [19]) of the same compound?
A: Its PAE is 4.7 h.
